From ChEMBL document CHEMBL4513216, “Probing the Open Global Health Chemical Diversity Library for Multistage-Active Starting Points for Next-Generation Antimalarials” (ACS Infect Dis, 2020) come the findings set out here.

This data set in a line: Toxicity liver stage against HepG2, at 10uM. Type of data set: cell-based. Also noted: test concentration 10 uM, cell line HepG2-A16-CD81EGFP. As to conditions: human, HepG2-A16-CD81EGFP cells; read-out: INHIBITION
A digest of the protocol: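 Uninfected HepG2-A16-CD81EGFP cells, 3 × 10^3 per well, 1536-well, plated on prespotted compound at 10 μM final, parasite-free screening media added to match infected plates; puromycin 10 μM positive, DMSO 0.5% negative; run in parallel with 48 h PbLuc assay at 37 °C, 5% CO2; viability by CellTiter-Glo luminescence, normalized to controls.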
Take `Cn1c2ccc(F)cc2c2ncn(CCCN(CCO)CCO)c(=O)c21`: the cytotoxicity at 10 µM came out at 11.2%. In the case of `Cn1nc(-c2cccs2)cc1[C@H]1CN2CC[C@H]1C[C@@H]2CN` it was 5.88%; in that of `COCC(O)CN1CCC(=O)N(Cc2ccco2)Cc2ccccc21` (stereo unspecified), -5.62%; in that of `CN1CC(C)(C)CN(C(=O)CCc2ccccc2)CC1=O`, -0.191%. In the case of `COCCN(Cc1cc(O)nc2ccccc12)C(=O)NC(C)C`, the cytotoxicity at 10 µM stood at 7.66%.

`CCN1CCNC(=O)C12CCN(S(=O)(=O)c1ccc(OC)cc1)CC2`: the cytotoxicity at 10 µM was 0.699%. To `COCCN1CCC2(CCN(C(=O)c3ccc(F)cc3)CC2)C1=O` belongs 2.85%; to `CCN1CC2(CC1=O)CN(C(=O)NC)CCN(S(C)(=O)=O)C2` (stereo unspecified), -6.29%.

On to `Cc1nc(C)c2c(n1)CCN(C(=O)CN(C)C)CC2`, for which the cytotoxicity at 10 µM is -4.51%. In the case of `COCc1cncc2c1CCN(Cc1cccnc1)C2` it was 3.91%; in that of `CNC(=O)C1CCN(c2nc3nc[nH]c(=O)c3s2)CC1`, -13.5%; in that of `COc1ccc(C2SCC(=O)N2c2ncc(C)s2)cc1` (stereo unspecified), 8.45%. In the case of `CC(C)CN1C(=O)c2ccc(C(=O)NCCc3c[nH]cn3)cc2C1=O` it was 9.66%; in that of `CN(C)C(=O)COC[C@]12COC[C@H]1CN(Cc1ccoc1)C2`, -1.56%. To `CS(=O)(=O)c1cc(Cl)cnc1C1CCN(C(=O)C2CCOCC2)CC1` belongs 4.07%; to `CN(C)c1ncc2c(O)nc(C3CCCNC3)cc2n1` (stereo unspecified), 8.62%; to `Cn1ncc2c1CCCN(C(=O)C1CC1)C2`, -8.27%. In the case of `CNC(=O)C1(CCCc2cnccn2)CCN1Cc1ccc(C)cc1` (stereo unspecified), the cytotoxicity at 10 µM amounted to 0.615%.

Consider `CNc1nc(C2CCCN(C(=O)C3CCCCC3)C2)nc2c1CNCC2` (stereo unspecified), for which the cytotoxicity at 10 µM was -1.85%.

As for `Nc1nccnc1CC1CCCN(Cc2c[nH]c3ccccc23)C1` (stereo unspecified), the cytotoxicity at 10 µM was 2.81%. As to `Cc1cc(CCC(=O)N2CCCC2)nc(C2CCCN2)n1` (stereo unspecified), the cytotoxicity at 10 µM came to 5.91%. In the case of `CCc1cc(C(=O)N2CCCC(c3[nH]ncc3S(C)(=O)=O)C2)no1` (stereo unspecified) it was -0.335%; in that of `CCc1nccn1-c1cccc(C2CCCN(C3CCCCC3)C2)n1` (stereo unspecified), -5.08%; in that of `Cc1c[nH]nc1C1CCCCN1C(=O)CC1(O)CCCCC1` (stereo unspecified), -2.92%. For `Cn1cc(C2CCCN2C(=O)c2cnc(-c3ncccn3)s2)cn1` (stereo unspecified), the cytotoxicity at 10 µM came to 18.8%. To `CNC(=O)c1cccc(CNC2CCSc3c(Cl)cccc32)c1` (stereo unspecified) belongs 12.8%.

With `N#CCCN(Cc1ccco1)C(=O)COC1CCCCC1`, the cytotoxicity at 10 µM is 6.35%. In the case of `COCCn1c(C(=O)NCc2n[nH]c(C)n2)cc2ccccc21` it was -3.83%; in that of `CNC(=O)CCOC(=O)c1cccc(-n2ccc(C(F)(F)F)n2)c1`, -41.9%. In the case of `Cc1cc(C2CCCN(C(=O)COc3cc(F)ccc3F)C2)n[nH]1` (stereo unspecified) it was -1.3%; in that of `Cn1c(C2CCCN2C(=O)CN2CCCC2=O)nc2ccccc21` (stereo unspecified), -3.47%; in that of `CN1CCC(N2CCOC3(CCCC3)C2)C1=O` (stereo unspecified), -6.52%. To `Cc1cnc(CN2CCN(C(C)c3nc(C4CC4)no3)CC2)cn1` (stereo unspecified) belongs 1.32%; to `O=C(Cn1ccc(=O)c2ccccc21)Nc1cnccc1O`, -4.08%; to `O=C(N1CCOCC1)N1CCN(c2ccncc2Cl)CC1`, -4.79%. For the molecule `Cc1cnn(CC2CCCN2CC(=O)N(C)Cc2ccco2)c1` (stereo unspecified), the cytotoxicity at 10 µM worked out at 10.8%. In the case of `CN(Cc1nc2ccccc2s1)C1CCCN(c2cccnn2)C1` (stereo unspecified) it was 5.15%. To `CC(=O)c1cccc(NC(=O)N(CCO)C2CCc3ccccc32)c1` (stereo unspecified) belongs -3.01%; to `COCC(C)(C)NS(=O)(=O)C1CS(=O)(=O)c2ccccc21` (stereo unspecified), 4.22%.

On to `Cc1nc(-c2ccsc2)ccc1C(=O)N1CCn2c(C)nnc2C1`, for which the cytotoxicity at 10 µM is -7.83%. In the case of `CC(C)(C)n1ncc2c(=O)[nH]c(NC3CC=CC3)nc21` it was 1.68%; in that of `NC(=O)CNC1(c2ccc(Cl)cc2)CCCC1`, 13%; in that of `CC(C)C(CNCc1cccc2c1OCO2)N1CCOCC1` (stereo unspecified), -49.1%. To `CCc1nc(C2CCCN2c2ncc(C(N)=O)cc2Cl)no1` (stereo unspecified) belongs -3.99%; to `COC(=O)CC(C)(C)CC(=O)N1CCC(C(F)(F)F)CC1`, 14.9%; to `O=c1[nH]c(N2CCN(C3CC3)CC2)nc2c1cnn2-c1ccccc1`, 10.8%. To `COC(=O)CCCNC(=O)COc1ccccc1C(F)(F)F` belongs -0.969%; to `O=C(NCC1CC1)[C@@H]1CC[C@@H]2[C@@H](CCN2CCOCc2ccccc2)O1`, -112%; to `CN1CCN(Cc2cn3c(n2)CN(Cc2ccccn2)CC3)CC1`, -117%. `Cc1ccc(CN2CCC3(CCCN(S(C)(=O)=O)C3)C2)o1` (stereo unspecified): the cytotoxicity at 10 µM was -104%. In the case of `CC[C@H](C)Nc1ncc(-c2ccn(C3CCN(C(C)=O)CC3)n2)cn1` it was -9.22%; in that of `CC[C@@H](C)[C@@H](N)C(=O)Nc1cccc(-c2cnc(NCCO)nc2)c1`, -3.08%; in that of `CCOc1ccc(-c2ccnc(C)n2)cc1C(=O)O`, 5.59%. To `c1cc(CN(CCCn2ccnc2)Cc2ccoc2)ccn1` belongs -11.1%. To `O=C(NCCN1CCCC(CO)C1)c1ccc2sccc2c1` (stereo unspecified) belongs -5.35%.

As for `CC(CCN1CCC(n2cc(CCO)nn2)CC1)c1ccccc1` (stereo unspecified), the cytotoxicity at 10 µM came to 3.23%.

With `CCN(C)Cc1nc(-c2ccccc2NS(C)(=O)=O)oc1C`, the cytotoxicity at 10 µM came out at 3.63%. To `Cc1nccc(NCc2cc3n(n2)CCCN(S(C)(=O)=O)C3)n1` belongs 2.35%; to `C/C=C(\C)CN1C[C@H](NC(=O)c2cc[nH]c2C)[C@@H](C2CC2)C1`, 4.96%. In the case of `NCC1Cc2cc(Cl)cc(-c3cncc(C(=O)N4CCCCC4)n3)c2O1` (stereo unspecified) it was -53%; in that of `COc1ccc(-n2c(SC)nc(O)c(Cc3ccccc3)c2=O)cc1`, -7.52%; in that of `CC(=O)NCc1nnc2n1CCN(c1ncnc3c(C)csc13)CC2`, 4.71%. To `Cc1cc(F)cc(CN2CCCn3nc(CNS(C)(=O)=O)cc3C2)c1` belongs -3.85%; to `Cc1nc(CCNc2nc(N(C)C)nc3c2CCCC3)cc(=O)[nH]1`, 6.86%; to `CC[C@H](C)Cn1nc(C2CCNCC2)n(Cc2ccccc2)c1=O`, -5.82%.

`O=C(O)C1(Oc2ccc(Cl)cc2)CCN(C2CCOCC2)CC1`: the cytotoxicity at 10 µM was found to be 3.05%. To `Cc1cccn2c(CNC(C)CO)cnc12` (stereo unspecified) belongs -2.78%; to `CCN(CCO)C(=O)c1cc(Cn2c(C)nc3ccccc32)[nH]n1`, 8.51%. Take `CNC(=O)[C@@H]1C[C@@H](n2cc(-c3ccc(CN4CC=CC4)cc3)nn2)CN1`: the cytotoxicity at 10 µM was determined as 3.76%. To `Cc1nc[nH]c1CN1CCN(C(=O)CCC(F)(F)F)[C@H]2CS(=O)(=O)C[C@H]21` belongs -12.3%; to `Cc1c(Br)cc2c(c1C)OCC(N(C)C)C2=O` (stereo unspecified), -13.1%; to `Cc1cn(Cc2ccccc2)nc1N`, -4.66%. In the case of `CN1CCCC1CNC(=O)CCCOc1ccc(Cl)cc1` (stereo unspecified) it was -9.33%; in that of `Cn1cnnc1C1CCCN(C(=O)CCc2ccc3c(c2)OCO3)C1` (stereo unspecified), 0.415%.

`COc1ccc(-c2nc(CN3CCCC3Cn3cccn3)no2)cc1` (stereo unspecified): the cytotoxicity at 10 µM is -1.89%. To `COc1cc(CCC(=O)NC2CC2)ccc1OCC(F)(F)F` belongs -8.35%; to `CCN(CC1CCOC1)C(=O)c1ccccc1NS(=O)(=O)CC` (stereo unspecified), -7.4%. Turning to `CC(=O)N1CCCN(C(=O)c2cnc3n[nH]c(C)c3c2)CC1`, the cytotoxicity at 10 µM was -5.85%. `Cc1ccc(NC2CCN(C(=O)CCc3ccco3)CC2)nn1`: the cytotoxicity at 10 µM was -2.97%.

As for `Cc1ccccc1CC(=O)N1CCN(C2CCOC2=O)CC1` (stereo unspecified), the cytotoxicity at 10 µM was -8.38%.

For `CCc1nccn1C1CCCN(C(=O)c2cnn3ccc(C)nc23)C1` (stereo unspecified), the cytotoxicity at 10 µM is -9.68%. In the case of `Cc1cnn(CC2CCCN2C(=O)c2cc3c(F)cccc3[nH]2)c1` (stereo unspecified) it was -12.7%; in that of `Cc1ccc(-c2cc(CN3CCOC(Cn4cncn4)C3)on2)cc1` (stereo unspecified), -8.65%; in that of `CC(=O)N1CCC(N2CCC(c3nc(C)cc(C)n3)C2)CC1` (stereo unspecified), -7.87%. To `c1cncc(OC[C@]23COC[C@H]2CN(C2CCOCC2)C3)c1` belongs 8.61%; to `COCCN1CCO[C@@H]2CN(Cc3sccc3C)C[C@@H]2C1`, -1.34%; to `Cc1ccc(N2Cc3cnn(C)c3C(COCC3CC3)C2)nn1` (stereo unspecified), 3.28%. To `COc1ccccc1CN1CC[C@]2(C[C@@H](OCC(=O)N(C)C)CO2)C1` belongs -112%.

In the case of `c1ncc(-c2ccc(C3CNCCO3)nc2)cn1` (stereo unspecified), the cytotoxicity at 10 µM was -5.33%. To `O=C(Nc1cnccn1)[C@@H]1COC[C@H]2CN(C3CCC3)C[C@H]21` belongs 14.7%. In the case of `O=C(N1CCOCC1)[C@@]12CCO[C@@H]1CCN(CC1CCCCC1)C2` it was 3.59%; in that of `O=C1COC2(CCN(Cc3ccsc3)CC2)CN1`, -3.46%; in that of `O=C(NC[C@H]1OC[C@@H](NC2CCNCC2)[C@@H]1O)C1CCCC1`, -10.5%. In the case of `c1ccc(OCc2noc3c2CN(c2ncccn2)CC3)nc1`, the cytotoxicity at 10 µM was -3.25%. In the case of `O=C(NCCc1cccs1)[C@]12COC[C@H]1CN(Cc1ccccn1)C2` it was -105%; in that of `Cc1ccc(C(=O)N2C[C@@H]3CC[C@H]2CN(S(=O)(=O)N(C)C)C3)c(O)c1`, 3.41%.
